# Data reported in ChEMBL document CHEMBL1153428, “Synthesis and structure-activity relationships of amide derivatives of (4,4-difluoro-1,2,3,4-tetrahydro-5H-1-benzazepin-5-ylidene)acetic acid as selective arginine vasopressin V2 receptor agonists” (Bioorg Med Chem, 2009).
# Calls of active or inactive are those of the source. The rule behind the calls is not given here.
# Experiments:
# [1] = target: Vasopressin V1a receptor (Homo sapiens, UniProt P37288); assay: Displacement of [3H]vasopressin from human V1a receptor expressed in CHO cells; assay type: cell-based
# Method in brief: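 Membrane receptors from CHO cells expressing human V1a were used in a radioligand competition binding format. Ki values come from triplicate assays.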
# [2] = species on record: Homo sapiens; assay: Selectivity for human V1a receptor to human V2 receptor
# [3] = target: T1, Vasopressin V2 receptor (Homo sapiens, UniProt P30518); assay: Displacement of [3H]vasopressin from human V2 receptor expressed in CHO cells; assay type: cell-based
# [4] = target: Cytochrome P450 2C9 (Homo sapiens, UniProt P11712); assay: Inhibition of recombinant CYP2C9 by fluorescent P450 inhibition assay
# [5] = target: T1, Vasopressin V2 receptor; assay: Intrinsic activity at human V2 receptor expressed in CHO cells assessed as increase in cAMP level relative to arginine vasopressin; assay type: functional, cell-based
# Method in brief: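 CHO cells stably expressing human V2 receptors, grown in α-MEM with 10% FBS, serum-starved 24 h. Compound added in α-MEM with 1 mmol/L IBMX and 0.1% BSA, 10 min at 37 °C. Cells lysed in PBS with 0.2% Triton X-100; cAMP read by HTRF. Maximum response expressed as % of AVP maximum (100%); triplicate.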
# [6] = target: Cytochrome P450 2D6 (Homo sapiens, UniProt P10635); assay: Inhibition of recombinant CYP2D6 by fluorescent P450 inhibition assay
# [7] = system: Rattus norvegicus; assay: Antidiuretic effect in iv dosed water-loaded Wistar rat assessed as suppression of urinary excretion within 4 hrs; assay type: functional, organism-based; conditions: Urine
# [8] = target: Cytochrome P450 2C19 (Homo sapiens, UniProt P33261); assay: Inhibition of recombinant CYP2C19 by fluorescent P450 inhibition assay
# [9] = target: Cytochrome P450 3A4 (Homo sapiens, UniProt P08684); assay: Inhibition of CYP3A4 in human liver microsome assessed as 1'-hydroxymidazolam formation by competitive inhibition assay
# [10] = target: T1, Vasopressin V2 receptor; assay: Agonist activity at human V2 receptor expressed in CHO cells assessed as increase in cAMP level; assay type: functional, cell-based
# Method in brief: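 CHO cells stably expressing human V2 were grown in α-MEM with 10% FBS and 0.1% amethopterin at 37 °C, then serum-starved for 24 h. Compound was added in α-MEM with 1 mmol/L IBMX and 0.1% BSA for 10 min at 37 °C. Cells were lysed in PBS with 0.2% Triton X-100 and cAMP was read by HTRF. EC50 was derived by logistic regression; Emax was expressed as % of the AVP maximum. Assays were run in triplicate.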
# Chain of Vasopressin V1a receptor (P37288 whole entry): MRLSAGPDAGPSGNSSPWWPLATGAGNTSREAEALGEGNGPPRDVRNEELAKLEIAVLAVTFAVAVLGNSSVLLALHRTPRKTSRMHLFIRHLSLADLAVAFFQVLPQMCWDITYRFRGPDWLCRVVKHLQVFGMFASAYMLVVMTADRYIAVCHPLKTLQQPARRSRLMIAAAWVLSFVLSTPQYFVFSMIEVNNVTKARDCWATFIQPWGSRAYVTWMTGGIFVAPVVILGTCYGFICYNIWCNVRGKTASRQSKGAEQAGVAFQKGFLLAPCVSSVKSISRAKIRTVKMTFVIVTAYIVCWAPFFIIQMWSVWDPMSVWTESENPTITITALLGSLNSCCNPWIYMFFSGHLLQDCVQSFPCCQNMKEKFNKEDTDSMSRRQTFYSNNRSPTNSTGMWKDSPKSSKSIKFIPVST
# T1 sequence (P30518 whole entry): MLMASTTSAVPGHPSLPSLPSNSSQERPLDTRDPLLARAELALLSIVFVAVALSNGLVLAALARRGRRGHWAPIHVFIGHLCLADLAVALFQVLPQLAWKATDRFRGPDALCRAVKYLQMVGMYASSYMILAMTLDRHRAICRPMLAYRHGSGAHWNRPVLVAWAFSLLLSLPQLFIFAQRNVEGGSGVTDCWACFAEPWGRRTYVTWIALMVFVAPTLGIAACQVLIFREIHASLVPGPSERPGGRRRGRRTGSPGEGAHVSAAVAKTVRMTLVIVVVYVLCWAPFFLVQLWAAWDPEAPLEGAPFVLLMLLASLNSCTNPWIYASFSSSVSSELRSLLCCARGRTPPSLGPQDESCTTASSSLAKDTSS
# Chain of Cytochrome P450 2C9 (P11712 whole entry): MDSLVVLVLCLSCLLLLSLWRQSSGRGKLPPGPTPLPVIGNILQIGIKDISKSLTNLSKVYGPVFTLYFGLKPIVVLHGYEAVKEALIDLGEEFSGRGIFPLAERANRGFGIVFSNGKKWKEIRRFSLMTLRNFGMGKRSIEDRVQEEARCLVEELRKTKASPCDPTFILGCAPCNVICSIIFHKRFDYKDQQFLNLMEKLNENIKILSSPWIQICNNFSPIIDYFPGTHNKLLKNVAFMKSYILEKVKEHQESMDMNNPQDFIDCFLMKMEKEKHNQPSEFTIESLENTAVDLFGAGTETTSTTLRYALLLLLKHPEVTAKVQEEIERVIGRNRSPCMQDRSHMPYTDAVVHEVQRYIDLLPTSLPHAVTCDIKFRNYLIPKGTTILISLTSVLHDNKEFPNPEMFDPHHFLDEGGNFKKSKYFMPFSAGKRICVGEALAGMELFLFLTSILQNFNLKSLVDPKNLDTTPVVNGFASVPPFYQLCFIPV
# Chain of Cytochrome P450 2C19 (P33261 whole entry): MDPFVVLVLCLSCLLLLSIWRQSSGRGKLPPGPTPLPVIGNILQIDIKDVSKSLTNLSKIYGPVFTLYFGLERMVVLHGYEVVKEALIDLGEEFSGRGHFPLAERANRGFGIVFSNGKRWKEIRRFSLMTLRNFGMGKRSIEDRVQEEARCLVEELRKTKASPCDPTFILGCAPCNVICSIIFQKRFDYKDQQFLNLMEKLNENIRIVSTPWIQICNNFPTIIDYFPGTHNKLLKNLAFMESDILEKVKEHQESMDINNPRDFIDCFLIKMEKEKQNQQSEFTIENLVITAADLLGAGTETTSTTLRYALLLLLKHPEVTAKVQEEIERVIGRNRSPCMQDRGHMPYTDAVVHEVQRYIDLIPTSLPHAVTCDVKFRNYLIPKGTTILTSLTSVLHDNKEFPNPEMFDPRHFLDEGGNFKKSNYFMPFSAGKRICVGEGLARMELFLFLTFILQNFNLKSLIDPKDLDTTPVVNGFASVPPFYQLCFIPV
# Chain of Cytochrome P450 2D6 (P10635 whole entry): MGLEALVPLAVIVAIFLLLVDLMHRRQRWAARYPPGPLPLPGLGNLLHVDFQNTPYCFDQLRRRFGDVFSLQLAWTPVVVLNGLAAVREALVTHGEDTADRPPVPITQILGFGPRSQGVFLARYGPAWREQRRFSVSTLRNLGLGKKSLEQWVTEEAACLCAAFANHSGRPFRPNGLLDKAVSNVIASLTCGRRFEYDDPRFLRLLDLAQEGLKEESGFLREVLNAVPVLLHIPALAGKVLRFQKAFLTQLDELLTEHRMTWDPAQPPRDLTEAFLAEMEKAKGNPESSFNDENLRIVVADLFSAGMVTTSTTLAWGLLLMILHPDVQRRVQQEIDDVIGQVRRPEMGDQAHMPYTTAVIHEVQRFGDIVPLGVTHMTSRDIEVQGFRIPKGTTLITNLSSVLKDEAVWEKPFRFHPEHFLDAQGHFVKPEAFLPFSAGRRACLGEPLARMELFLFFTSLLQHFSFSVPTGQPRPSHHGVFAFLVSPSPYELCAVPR
# Chain of Cytochrome P450 3A4 (P08684 whole entry): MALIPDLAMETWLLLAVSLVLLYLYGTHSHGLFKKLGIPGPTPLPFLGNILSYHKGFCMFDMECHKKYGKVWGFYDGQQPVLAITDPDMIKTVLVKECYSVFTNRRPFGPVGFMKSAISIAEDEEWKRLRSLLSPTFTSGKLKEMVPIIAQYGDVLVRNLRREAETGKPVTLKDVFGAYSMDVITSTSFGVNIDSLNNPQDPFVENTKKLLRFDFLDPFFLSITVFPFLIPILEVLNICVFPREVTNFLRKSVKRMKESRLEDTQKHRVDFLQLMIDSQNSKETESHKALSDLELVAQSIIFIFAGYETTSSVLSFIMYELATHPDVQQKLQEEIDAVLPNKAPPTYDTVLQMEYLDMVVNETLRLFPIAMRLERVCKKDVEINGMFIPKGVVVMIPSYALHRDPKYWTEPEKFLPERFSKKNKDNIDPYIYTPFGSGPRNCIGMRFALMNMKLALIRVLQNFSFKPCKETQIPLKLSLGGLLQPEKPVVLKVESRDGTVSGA
Ki [1],Ratio Ki [2],Ki [3],SMILES,other results
30 nM,5.4,,Cc1cccc(CNC(=O)/C=C2/c3ccccc3N(C(=O)c3ccc(-n4ccc(C)n4)cc3Cl)CCC2(F)F)n1,
15 nM,0.75,20 nM,Cc1ccn(-c2ccc(C(=O)N3CCC(F)(F)/C(=C\C(=O)NCc4ccncc4)c4ccccc43)c(Cl)c2)n1,
72 nM,6,12 nM,Cc1ccn(-c2ccc(C(=O)N3CCC(F)(F)/C(=C\C(=O)NCc4nc5ccccc5[nH]4)c4ccccc43)c(Cl)c2)n1,
22 nM,3,7.4 nM,Cc1ccn(-c2ccc(C(=O)N3CCC(F)(F)/C(=C\C(=O)NCc4cccc(C#N)n4)c4ccccc43)c(Cl)c2)n1,
43 nM,,3.4 nM,Cc1ccn(-c2ccc(C(=O)N3CCC(F)(F)/C(=C\C(=O)NCc4cccnn4)c4ccccc43)c(Cl)c2)n1,Emax [5]: 86.4%; Activity [7]: Active; EC50 [10]: 16 nM
55 nM,5,11 nM,Cc1ccn(-c2ccc(C(=O)N3CCC(F)(F)/C(=C\C(=O)NCc4nc5ccccc5s4)c4ccccc43)c(Cl)c2)n1,
38 nM,3.8,10 nM,Cc1ccn(-c2ccc(C(=O)N3CCC(F)(F)/C(=C\C(=O)NCc4cccc(N)n4)c4ccccc43)c(Cl)c2)n1,
26 nM,,,Cc1ccn(-c2ccc(C(=O)N3CCC(F)(F)/C(=C\C(=O)NCc4ccccn4)c4ccccc43)c(Cl)c2)n1,
40 nM,1.9,21 nM,Cc1ccn(-c2ccc(C(=O)N3CCC(F)(F)/C(=C\C(=O)NCc4cccnc4)c4ccccc43)c(Cl)c2)n1,
43 nM,2.3,19 nM,Cc1ccn(-c2ccc(C(=O)N3CCC(F)(F)/C(=C\C(=O)NCc4ccccc4)c4ccccc43)c(Cl)c2)n1,
47 nM,2.9,16 nM,COc1cccc(CNC(=O)/C=C2/c3ccccc3N(C(=O)c3ccc(-n4ccc(C)n4)cc3Cl)CCC2(F)F)n1,

# The next lines start with the molecule.
SMILES,Ki [1],Ratio Ki [2],Ki [3],other results
Cc1ccn(-c2ccc(C(=O)N3CCC(F)(F)/C(=C\C(=O)O)c4ccccc43)c(Cl)c2)n1,6300 nM,252,25 nM,IC50 [4]: > 20000 nM; Emax [5]: 92.4%; IC50 [6]: 11000 nM; Activity [7]: inactive; IC50 [8]: > 20000 nM; IC50 [9]: > 20000 nM; EC50 [10]: 4.2 nM
Cc1ccn(-c2ccc(C(=O)N3CCC(F)(F)/C(=C\C(=O)NCc4ccco4)c4ccccc43)c(Cl)c2)n1,72 nM,2.7,27 nM,
Cc1ccn(-c2ccc(C(=O)N3CCC(F)(F)/C(=C\C(=O)NCc4cnccn4)c4ccccc43)c(Cl)c2)n1,57 nM,4.1,14 nM,
Cc1ccn(-c2ccc(C(=O)N3CCC(F)(F)/C(=C\C(=O)NCCO)c4ccccc43)c(Cl)c2)n1,28 nM,,9.7 nM,Emax [5]: 93.9%; Activity [7]: Active; EC50 [10]: 6.3 nM
Cc1ccn(-c2ccc(C(=O)N3CCC(F)(F)/C(=C\C(=O)NCc4cccc(N(C)C)n4)c4ccccc43)c(Cl)c2)n1,48 nM,4.4,11 nM,
Cc1ccn(-c2ccc(C(=O)N3CCC(F)(F)/C(=C\C(N)=O)c4ccccc43)c(Cl)c2)n1,190 nM,5.8,33 nM,
Cc1ccn(-c2ccc(C(=O)N3CCC(F)(F)/C(=C\C(=O)NCC(=O)O)c4ccccc43)c(Cl)c2)n1,230 nM,10,22 nM,
Cc1ccn(-c2ccc(C(=O)N3CCC(F)(F)/C(=C\C(=O)NCc4ccncn4)c4ccccc43)c(Cl)c2)n1,44 nM,4,11 nM,
Cc1ccn(-c2ccc(C(=O)N3CCC(F)(F)/C(=C\C(=O)NCC(N)=O)c4ccccc43)c(Cl)c2)n1,40 nM,3.6,11 nM,
Cc1ccn(-c2ccc(C(=O)N3CCC(F)(F)/C(=C\C(=O)NCCN(C)C)c4ccccc43)c(Cl)c2)n1,59 nM,1.1,53 nM,
Cc1ccn(-c2ccc(C(=O)N3CCC(F)(F)/C(=C\C(=O)NCc4nccs4)c4ccccc43)c(Cl)c2)n1,43 nM,3.9,11 nM,
CCCNC(=O)/C=C1/c2ccccc2N(C(=O)c2ccc(-n3ccc(C)n3)cc2Cl)CCC1(F)F,13 nM,0.72,18 nM,
